Experimental data from ChEMBL document CHEMBL1131440, “Synthesis and potent antifolate activity and cytotoxicity of B-ring deaza analogues of the nonpolyglutamatable dihydrofolate reductase inhibitor Nalpha-(4-amino-4-deoxypteroyl)-Ndelta-hemiphthaloyl- L-ornithine (PT523)” (J Med Chem, 1998).

Legend:
A498 = experiment: Compound was evaluated for in vitro activity against A498 kidney cell lines (Human tumor cells ); type: functional, cell-based
Method in brief: (§1)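 NCI Developmental Therapeutics Program human tumor cell panel; drug exposure in 96-well plates for the last 48 h of a 72-h incubation, then cells stained for total protein with sulforhodamine B per the standard NCI protocol. Data supplied by NCI.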

A549 = experiment: Compound was evaluated for in vitro activity against A549/ATCC lung cancer cell lines (Human tumor cells )
BT-549 = experiment: Compound was evaluated for in vitro activity against BT-549 breast cancer cell lines (Human tumor cells ); type: functional, cell-based; method in brief: as §1
CCRF-CEM = experiment: Compound was evaluated for in vitro activity against CCRF-CEM leukemia cell lines (Human tumor cells ); type: functional, cell-based; method in brief: as §1
COLO 205 = experiment: Compound was evaluated for in vitro activity against COLO 205 Colon cell lines (Human tumor cells ); type: functional, cell-based
Method in brief: (§2)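 Total protein then stained with sulforhodamine B following the standard NCI protocol. Data supplied by the NCI Developmental Therapeutics Program.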

DU-145 = experiment: Compound was evaluated for in vitro activity against DU-145 prostate cell lines (Human tumor cells ); type: functional, cell-based; method in brief: as §1
HOP-92 = experiment: Compound was evaluated for in vitro activity against HOP-92 lung cancer cell lines (Human tumor cells ); type: functional, cell-based; method in brief: as §1
HCC 2998 = experiment: Compound was evaluated for in vitro activity against HCC2998 Colon cell lines (Human tumor cells ); type: functional, cell-based; method in brief: as §1
HL-60 = experiment: Compound was evaluated for in vitro activity against HL-60(TB) leukemia cell lines (Human tumor cells ); type: functional, cell-based; method in brief: as §1
Hs-578T = experiment: Compound was evaluated for in vitro activity against Hs 578.T breast cancer cell lines (Human tumor cells ); type: functional, cell-based; method in brief: as §1
KM12 = experiment: Compound was evaluated for in vitro activity against KM-12 Colon cell lines (Human tumor cells ); type: functional, cell-based; method in brief: as §1
K562 = experiment: Compound was evaluated for in vitro activity against K562 leukemia cell lines (Human tumor cells ); type: functional, cell-based; method in brief: as §1
IGROV-1 = experiment: Compound was evaluated for in vitro activity against IGROV1 Ovary cell lines (Human tumor cells ); type: functional, cell-based; method in brief: as §1
M14 = experiment: Compound was evaluated for in vitro activity against M14 Melanoma cell lines (Human tumor cells ); type: functional, cell-based; method in brief: as §1
MDA-MB-435 = experiment: Compound was evaluated for in vitro activity against MDA-MB-435 breast cancer cell lines (Human tumor cells ); type: functional, cell-based; method in brief: as §1
Malme-3M = experiment: Compound was evaluated for in vitro activity against MALME-3M Melanoma cell lines (Human tumor cells ); type: functional, cell-based; method in brief: as §1
NCI-H226 = experiment: Compound was evaluated for in vitro activity against NCI-H226 lung cancer cell lines (Human tumor cells ); type: functional, cell-based; method in brief: as §1
OVCAR-4 = experiment: Compound was evaluated for in vitro activity against OVCAR-4 Ovary cell lines (Human tumor cells ); type: functional, cell-based; method in brief: as §1
OVCAR-5 = experiment: Compound was evaluated for in vitro activity against OVCAR-5 Ovary cell lines (Human tumor cells ); type: functional, cell-based; method in brief: as §1
PC-3 = experiment: Compound was evaluated for in vitro activity against PC-3 prostate cell lines (Human tumor cells ); type: functional, cell-based; method in brief: as §1
RXF 393 = experiment: Compound was evaluated for in vitro activity against RXF-393 kidney cell lines (Human tumor cells ); type: functional, cell-based; method in brief: as §1
RPMI-8226 = experiment: Compound was evaluated for in vitro activity against RPMI-8226 leukemia cell lines (Human tumor cells ); type: functional, cell-based; method in brief: as §1
SF-295 = experiment: Compound was evaluated for in vitro activity against SF-295 CNS cell lines (Human tumor cells ); type: functional, cell-based; method in brief: as §1
SNB- = experiment: Compound was evaluated for in vitro activity against […] CNS cell lines (Human tumor cells ); type: functional, cell-based; method in brief: as §1
SR = experiment: Compound was evaluated for in vitro activity against SR leukemia cell lines (Human tumor cells ); type: functional, cell-based; method in brief: as §1
SK-MEL-28 = experiment: Compound was evaluated for in vitro activity against SK-MEL28 Melanoma cell lines (Human tumor cells ); type: functional, cell-based; method in brief: as §1
SK-MEL-2 = experiment: Compound was evaluated for in vitro activity against SK-MEL-2 Melanoma cell lines (Human tumor cells ); type: functional, cell-based; method in brief: as §1
[1] = Compound was tested for in vitro antitumor activity, using SCC25 human head and neck squamous carcinoma cells; type: functional; conditions: SCC-25
Method in brief: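 Clonogenic assay: SCC25 cells exposed to graded drug concentrations for 72 h at 37 °C, 5% CO2, in DMEM with 10% FBS and hydrocortisone ([…]). Then replated as single cells at drug-dependent densities and grown in drug-free medium 10-14 days. Colonies stained with crystal violet; only colonies of ≥50 cells scored. IC50 is mean ± SD of ≥3 assays on different days.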

TK-10 = experiment: Compound was evaluated for in vitro activity against TK-10 kidney cell lines (Human tumor cells ); type: functional, cell-based; method in brief: as §1
T47D = experiment: Compound was evaluated for in vitro activity against T-47D breast cancer cell lines (Human tumor cells ); type: functional, cell-based; method in brief: as §1
UACC-257 = experiment: Compound was evaluated for in vitro activity against UACC-257 Melanoma cell lines (Human tumor cells ); type: functional, cell-based; method in brief: as §1
U-251 = experiment: Compound was evaluated for in vitro activity against U251 CNS cell lines (Human tumor cells ); type: functional, cell-based; method in brief: as §1
NCI-H522 = experiment: Compound was evaluated for in vitro activity against NCI-H522 lung cancer cell lines (Human tumor cells ); type: functional, cell-based; method in brief: as §1
MOLT-4 = experiment: Compound was evaluated for in vitro activity against MOLT-4 leukemia cell lines (Human tumor cells ); type: functional, cell-based; method in brief: as §1
EKVX = experiment: Compound was evaluated for in vitro activity against EKVX lung cancer cell lines (Human tumor cells ); type: functional, cell-based; method in brief: as §1
Dihydrofolate reductase = target: T1, Dihydrofolate reductase (Homo sapiens, UniProt P00374); experiment: Compound was evaluated for the inhibition of Dihydrofolate reductase at concentration ranged from 0.15-0.50 uM
T1 sequence (P00374 whole entry): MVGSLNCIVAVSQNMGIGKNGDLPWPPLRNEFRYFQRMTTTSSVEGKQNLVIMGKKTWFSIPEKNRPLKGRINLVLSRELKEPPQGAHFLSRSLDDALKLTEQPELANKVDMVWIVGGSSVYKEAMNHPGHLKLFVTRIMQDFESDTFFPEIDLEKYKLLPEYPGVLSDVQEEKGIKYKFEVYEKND

786-0 = experiment: Compound was evaluated for in vitro activity against 786-0 kidney cell lines (Human tumor cells ); type: functional, cell-based; method in brief: as §1
ACHN = experiment: Compound was evaluated for in vitro activity against ACHN kidney cell lines (Human tumor cells ); type: functional, cell-based; method in brief: as §1
HCT-15 = experiment: Compound was evaluated for in vitro activity against HCT-15 Colon cell lines (Human tumor cells ); type: functional, cell-based; method in brief: as §1
HCT-116 = experiment: Compound was evaluated for in vitro activity against HCT116 Colon cell lines (Human tumor cells ); type: functional, cell-based; method in brief: as §1
LOX IMVI = experiment: Compound was evaluated for in vitro activity against LOXIMV1 Melanoma cell lines (Human tumor cells ); type: functional, cell-based; method in brief: as §2
MCF7 = experiment: Compound was evaluated for in vitro activity against MCF-7 breast cancer cell lines (Human tumor cells ); type: functional, cell-based; method in brief: as §2
NCI-H460 = experiment: Compound was evaluated for in vitro activity against NCI-H460 lung cancer cell lines (Human tumor cells ); type: functional, cell-based; method in brief: as §1
OVCAR-3 = experiment: Compound was evaluated for in vitro activity against OVCAR-3 Ovary cell lines (Human tumor cells ); type: functional, cell-based; method in brief: as §2
OVCAR-8 = experiment: Compound was evaluated for in vitro activity against OVCAR-8 Ovary cell lines (Human tumor cells ); type: functional, cell-based; method in brief: as §1
NCI-H23 = experiment: Compound was evaluated for in vitro activity against NCI-H23 lung cancer cell lines (Human tumor cells ); type: functional, cell-based; method in brief: as §1
SF-268 = experiment: Compound was evaluated for in vitro activity against SF-268 CNS cell lines (Human tumor cells ); type: functional, cell-based; method in brief: as §1
SK-MEL-5 = experiment: Compound was evaluated for in vitro activity against SK-MEL-5 Melanoma cell lines (Human tumor cells ); type: functional, cell-based; method in brief: as §1
NCI/ADR-RES = experiment: Compound was evaluated for in vitro activity against NCI/ADR-RES breast cancer cell lines (Human tumor cells ); type: functional, cell-based; method in brief: as §2
SF-539 = experiment: Compound was evaluated for in vitro activity against SF-539 CNS cell lines (Human tumor cells ); type: functional, cell-based; method in brief: as §2
UACC-62 = experiment: Compound was evaluated for in vitro activity against UACC-62 Melanoma cell lines (Human tumor cells ); type: functional, cell-based; method in brief: as §1

Compound: CN(Cc1cnc2nc(N)nc(N)c2n1)c1ccc(C(=O)N[C@@H](CCC(=O)O)C(=O)O)cc1 [METHOTREXATE]
- IC50 (A498): > 1000 nM
- IC50 (A549): 33 nM
- IC50 (BT-549): > 1000 nM
- IC50 (CCRF-CEM): 29 nM
- IC50 (COLO 205): 870 nM
- IC50 (DU-145): 45 nM
- IC50 (HOP-92): > 1000 nM
- IC50 (HCC 2998): 110 nM
- IC50 (HL-60): 39 nM
- IC50 (Hs-578T): > 1000 nM
- IC50 (KM12): 33 nM
- IC50 (K562): 26 nM
- IC50 (IGROV-1): 65 nM
- IC50 (M14): 32 nM
- IC50 (MDA-MB-435): > 1000 nM
- IC50 (Malme-3M): > 1000 nM
- IC50 (NCI-H226): > 1000 nM
- IC50 (OVCAR-4): > 1000 nM
- IC50 (OVCAR-5): 980 nM
- IC50 (PC-3): 27 nM
- IC50 (RXF 393): > 1000 nM
- IC50 (RPMI-8226): 33 nM
- IC50 (SF-295): 36 nM
- IC50 (SNB-): > 1000 nM
- IC50 (SR): 33 nM
- IC50 (SK-MEL-28): > 1000 nM
- IC50 (SK-MEL-2): > 1000 nM
- IC50 [1]: 15 nM
- IC50 (TK-10): > 1000 nM
- IC50 (T47D): > 1000 nM
- IC50 (UACC-257): 790 nM
- IC50 (U-251): 63 nM
- IC50 (NCI-H522): 450 nM
- IC50 (MOLT-4): 28 nM
- IC50 (EKVX): > 1000 nM

Compound: Nc1nc(N)c2c(Cl)c(CNc3ccc(C(=O)NC(CCCNC(=O)c4ccccc4C(=O)O)C(=O)O)cc3)ccc2n1 (stereo not given)
- Ki (Dihydrofolate reductase): 0.00011 nM
- IC50 [1]: 0.33 nM

Compound: Nc1nc(N)c2cc(CNc3ccc(C(=O)NC(CCCNC(=O)c4ccccc4C(=O)O)C(=O)O)cc3)cnc2n1 (stereo not given)
- Ki (Dihydrofolate reductase): 0.00041 nM
- IC50 [1]: 1.8 nM

Compound: Cc1c(CNc2ccc(C(=O)NC(CCCNC(=O)c3ccccc3C(=O)O)C(=O)O)cc2)cnc2nc(N)nc(N)c12 (stereo not given)
- IC50 (786-0): < 0.1 nM
- IC50 (A498): > 1000 nM
- IC50 (ACHN): 0.39 nM
- IC50 (A549): 0.42 nM
- IC50 (BT-549): > 1000 nM
- IC50 (CCRF-CEM): 0.57 nM
- IC50 (COLO 205): 6.7 nM
- IC50 (DU-145): < 1 nM
- Ki (Dihydrofolate reductase): 0.0004 nM
- IC50 (HCT-15): 0.45 nM
- IC50 (HCT-116): 0.58 nM
- IC50 (HOP-92): > 1000 nM
- IC50 (HCC 2998): 0.9 nM
- IC50 (HL-60): < 1 nM
- IC50 (Hs-578T): 100 nM
- IC50 (KM12): 0.52 nM
- IC50 (K562): < 0.1 nM
- IC50 (IGROV-1): 0.52 nM
- IC50 (M14): 0.66 nM
- IC50 (LOX IMVI): < 0.1 nM
- IC50 (MDA-MB-435): 0.6 nM
- IC50 (Malme-3M): 47 nM
- IC50 (MCF7): 0.7 nM
- IC50 (NCI-H460): 0.38 nM
- IC50 (NCI-H226): 0.62 nM
- IC50 (OVCAR-3): 17 nM
- IC50 (OVCAR-8): 0.32 nM
- IC50 (OVCAR-4): > 1000 nM
- IC50 (OVCAR-5): 200 nM
- IC50 (NCI-H23): 1.5 nM
- IC50 (PC-3): < 0.1 nM
- IC50 (RXF 393): 380 nM
- IC50 (RPMI-8226): 0.84 nM
- IC50 (SF-268): 0.36 nM
- IC50 (SF-295): 0.59 nM
- IC50 (SNB-): 2.2 nM
- IC50 (SR): 0.45 nM
- IC50 (SK-MEL-28): 190 nM
- IC50 (SK-MEL-2): > 1000 nM
- IC50 [1]: 0.72 nM
- IC50 (SK-MEL-5): 0.64 nM
- IC50 (TK-10): > 1000 nM
- IC50 (T47D): > 1000 nM
- IC50 (UACC-257): 470 nM
- IC50 (U-251): 3.6 nM
- IC50 (NCI/ADR-RES): 0.3 nM
- IC50 (NCI-H522): 1.5 nM
- IC50 (SF-539): 0.46 nM
- IC50 (MOLT-4): 0.57 nM
- IC50 (UACC-62): 0.4 nM
- IC50 (EKVX): 2.5 nM
